Experiments:
[1] = target: Receptor-type tyrosine-protein kinase FLT3 (Homo sapiens) (UniProt P36888); assay: Inhibition of FLT3 (unknown origin) at 30 uM by microfluidic mobility shift assay relative to control
Outline: (§1)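 Single-point screen at 30 µM test compound across a 24-kinase panel in a microfluidic assay format. ATP was set near each enzyme's Km,[ATP]. […] The pan-AGC inhibitor H-89 served as an internal control on every assay plate.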

[2] = target: Insulin-like growth factor 1 receptor (Homo sapiens) (UniProt P08069); assay: Inhibition of IGF1R (unknown origin) at 30 uM by microfluidic mobility shift assay relative to control; outline: as §1
Homo sapiens [3] = species on record: Homo sapiens; assay: Inhibition of PKGalpha (unknown origin) at 30 uM by microfluidic mobility shift assay relative to control
Outline: (§2)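 Single-point screen against a 24-kinase panel in a commercial microfluidic assay format. Compounds were tested at 30 µM, with ATP at approximately the Km,[ATP] of each enzyme. H-89 was included on each assay plate as an internal control.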

[4] = target: T1, Serine/threonine-protein kinase BRSK1 (Homo sapiens) (UniProt Q8TDC3); assay: Inhibition of BRSK1 (unknown origin) at 30 uM by microfluidic mobility shift assay relative to control; outline: as §1
T1 sequence (whole entry): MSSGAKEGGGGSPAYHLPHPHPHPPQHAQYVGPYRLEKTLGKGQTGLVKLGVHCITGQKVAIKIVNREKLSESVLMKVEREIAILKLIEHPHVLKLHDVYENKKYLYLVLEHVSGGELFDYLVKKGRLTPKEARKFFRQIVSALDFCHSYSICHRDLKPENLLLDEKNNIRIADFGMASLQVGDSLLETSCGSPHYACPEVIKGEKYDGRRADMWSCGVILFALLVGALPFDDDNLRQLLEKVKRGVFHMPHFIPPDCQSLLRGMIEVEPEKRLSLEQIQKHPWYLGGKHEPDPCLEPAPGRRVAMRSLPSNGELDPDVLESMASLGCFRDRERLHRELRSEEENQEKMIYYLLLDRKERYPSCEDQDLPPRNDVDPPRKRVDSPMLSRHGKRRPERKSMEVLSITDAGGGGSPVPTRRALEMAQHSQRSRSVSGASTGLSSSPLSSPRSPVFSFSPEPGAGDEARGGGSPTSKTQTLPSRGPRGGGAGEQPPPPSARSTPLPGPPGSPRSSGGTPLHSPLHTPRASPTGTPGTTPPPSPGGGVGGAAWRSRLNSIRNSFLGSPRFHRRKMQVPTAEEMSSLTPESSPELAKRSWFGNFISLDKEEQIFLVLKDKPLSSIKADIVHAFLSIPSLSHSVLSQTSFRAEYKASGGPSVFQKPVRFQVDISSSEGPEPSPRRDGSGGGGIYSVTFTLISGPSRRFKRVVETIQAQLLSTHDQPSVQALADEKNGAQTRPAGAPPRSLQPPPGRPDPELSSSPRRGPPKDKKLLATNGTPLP

[5] = target: T2, Serine/threonine-protein kinase Sgk3 (Homo sapiens) (UniProt Q96BR1); assay: Inhibition of SGK3 (unknown origin) at 30 uM by microfluidic mobility shift assay relative to control; outline: as §2
T2 sequence (whole entry): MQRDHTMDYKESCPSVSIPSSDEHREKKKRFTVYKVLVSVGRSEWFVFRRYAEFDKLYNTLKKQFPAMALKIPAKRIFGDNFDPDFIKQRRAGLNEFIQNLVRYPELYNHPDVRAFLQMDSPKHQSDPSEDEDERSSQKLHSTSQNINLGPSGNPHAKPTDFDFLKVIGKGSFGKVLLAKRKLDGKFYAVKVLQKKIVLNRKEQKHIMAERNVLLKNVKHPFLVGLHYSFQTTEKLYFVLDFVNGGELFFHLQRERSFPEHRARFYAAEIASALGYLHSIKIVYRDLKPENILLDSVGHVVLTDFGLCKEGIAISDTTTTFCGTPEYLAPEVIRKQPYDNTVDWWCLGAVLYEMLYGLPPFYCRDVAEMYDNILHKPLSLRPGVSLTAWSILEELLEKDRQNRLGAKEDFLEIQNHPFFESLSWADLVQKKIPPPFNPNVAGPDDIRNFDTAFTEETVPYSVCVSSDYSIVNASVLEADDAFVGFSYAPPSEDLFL

Homo sapiens [6] = species on record: Homo sapiens; assay: Inhibition of PKGbeta (unknown origin) at 30 uM by microfluidic mobility shift assay relative to control; outline: as §2
[7] = target: T3, Protein kinase C epsilon type (Homo sapiens) (UniProt Q02156); assay: Inhibition of PKCepsilon (unknown origin) at 30 uM by microfluidic mobility shift assay relative to control; outline: as §2
T3 sequence (whole entry): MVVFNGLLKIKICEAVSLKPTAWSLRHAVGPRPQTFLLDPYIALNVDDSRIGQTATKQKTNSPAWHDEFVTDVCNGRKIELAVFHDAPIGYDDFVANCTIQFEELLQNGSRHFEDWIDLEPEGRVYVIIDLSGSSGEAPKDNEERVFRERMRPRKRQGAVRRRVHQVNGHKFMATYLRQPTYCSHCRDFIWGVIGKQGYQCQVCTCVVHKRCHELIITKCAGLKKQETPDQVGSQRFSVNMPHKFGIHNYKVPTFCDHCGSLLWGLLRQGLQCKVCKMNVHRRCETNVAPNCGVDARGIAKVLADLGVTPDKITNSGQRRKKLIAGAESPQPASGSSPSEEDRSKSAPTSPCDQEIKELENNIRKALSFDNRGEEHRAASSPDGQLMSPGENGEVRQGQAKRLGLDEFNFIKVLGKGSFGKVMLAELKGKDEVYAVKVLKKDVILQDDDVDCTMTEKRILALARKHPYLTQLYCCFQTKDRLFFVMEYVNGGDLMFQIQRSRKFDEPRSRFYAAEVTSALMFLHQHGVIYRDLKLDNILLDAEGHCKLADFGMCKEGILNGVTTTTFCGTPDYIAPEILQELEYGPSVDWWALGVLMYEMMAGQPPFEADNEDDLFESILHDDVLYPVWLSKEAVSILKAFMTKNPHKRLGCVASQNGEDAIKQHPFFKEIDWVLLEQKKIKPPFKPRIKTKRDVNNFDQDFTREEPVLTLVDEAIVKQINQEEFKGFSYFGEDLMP

Insulin-like growth factor 1 receptor (Homo sapiens), sequence (P08069 31-736 limits assumed): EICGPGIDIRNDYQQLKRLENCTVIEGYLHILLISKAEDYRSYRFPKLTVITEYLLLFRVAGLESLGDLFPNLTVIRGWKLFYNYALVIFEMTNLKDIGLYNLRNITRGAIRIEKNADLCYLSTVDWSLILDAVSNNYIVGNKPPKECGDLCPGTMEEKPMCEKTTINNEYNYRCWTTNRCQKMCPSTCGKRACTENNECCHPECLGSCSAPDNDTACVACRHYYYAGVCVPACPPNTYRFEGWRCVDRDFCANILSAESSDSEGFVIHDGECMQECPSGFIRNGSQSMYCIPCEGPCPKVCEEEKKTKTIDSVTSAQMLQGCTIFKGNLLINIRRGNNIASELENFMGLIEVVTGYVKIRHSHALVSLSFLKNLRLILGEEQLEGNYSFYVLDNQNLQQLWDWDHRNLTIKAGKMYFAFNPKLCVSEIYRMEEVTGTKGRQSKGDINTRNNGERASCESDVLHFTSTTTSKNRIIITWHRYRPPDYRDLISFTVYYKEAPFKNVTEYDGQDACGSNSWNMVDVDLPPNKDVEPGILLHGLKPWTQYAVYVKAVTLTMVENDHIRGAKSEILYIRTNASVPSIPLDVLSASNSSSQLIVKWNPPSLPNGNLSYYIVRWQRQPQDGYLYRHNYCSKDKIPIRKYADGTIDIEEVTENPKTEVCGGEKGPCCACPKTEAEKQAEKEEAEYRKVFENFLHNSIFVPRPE
Insulin-like growth factor 1 receptor (Homo sapiens), sequence (P08069 741-1367 limits assumed): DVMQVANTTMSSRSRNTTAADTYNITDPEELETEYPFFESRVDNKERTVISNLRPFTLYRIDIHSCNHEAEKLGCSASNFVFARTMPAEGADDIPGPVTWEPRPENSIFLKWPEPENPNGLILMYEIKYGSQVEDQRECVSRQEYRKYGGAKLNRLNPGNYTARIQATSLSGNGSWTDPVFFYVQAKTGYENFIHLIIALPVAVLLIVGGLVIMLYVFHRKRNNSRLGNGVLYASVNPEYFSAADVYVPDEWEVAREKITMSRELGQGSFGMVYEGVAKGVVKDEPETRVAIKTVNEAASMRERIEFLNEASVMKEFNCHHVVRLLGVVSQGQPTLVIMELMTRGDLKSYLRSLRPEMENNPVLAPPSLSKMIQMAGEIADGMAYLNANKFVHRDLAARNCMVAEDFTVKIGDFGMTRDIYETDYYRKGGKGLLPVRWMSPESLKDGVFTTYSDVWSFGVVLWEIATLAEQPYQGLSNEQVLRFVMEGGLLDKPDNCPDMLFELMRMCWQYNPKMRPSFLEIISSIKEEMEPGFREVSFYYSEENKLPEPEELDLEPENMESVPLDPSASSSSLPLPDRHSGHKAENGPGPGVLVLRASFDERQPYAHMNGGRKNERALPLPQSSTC
Receptor-type tyrosine-protein kinase FLT3 (Homo sapiens), sequence (P36888 whole entry): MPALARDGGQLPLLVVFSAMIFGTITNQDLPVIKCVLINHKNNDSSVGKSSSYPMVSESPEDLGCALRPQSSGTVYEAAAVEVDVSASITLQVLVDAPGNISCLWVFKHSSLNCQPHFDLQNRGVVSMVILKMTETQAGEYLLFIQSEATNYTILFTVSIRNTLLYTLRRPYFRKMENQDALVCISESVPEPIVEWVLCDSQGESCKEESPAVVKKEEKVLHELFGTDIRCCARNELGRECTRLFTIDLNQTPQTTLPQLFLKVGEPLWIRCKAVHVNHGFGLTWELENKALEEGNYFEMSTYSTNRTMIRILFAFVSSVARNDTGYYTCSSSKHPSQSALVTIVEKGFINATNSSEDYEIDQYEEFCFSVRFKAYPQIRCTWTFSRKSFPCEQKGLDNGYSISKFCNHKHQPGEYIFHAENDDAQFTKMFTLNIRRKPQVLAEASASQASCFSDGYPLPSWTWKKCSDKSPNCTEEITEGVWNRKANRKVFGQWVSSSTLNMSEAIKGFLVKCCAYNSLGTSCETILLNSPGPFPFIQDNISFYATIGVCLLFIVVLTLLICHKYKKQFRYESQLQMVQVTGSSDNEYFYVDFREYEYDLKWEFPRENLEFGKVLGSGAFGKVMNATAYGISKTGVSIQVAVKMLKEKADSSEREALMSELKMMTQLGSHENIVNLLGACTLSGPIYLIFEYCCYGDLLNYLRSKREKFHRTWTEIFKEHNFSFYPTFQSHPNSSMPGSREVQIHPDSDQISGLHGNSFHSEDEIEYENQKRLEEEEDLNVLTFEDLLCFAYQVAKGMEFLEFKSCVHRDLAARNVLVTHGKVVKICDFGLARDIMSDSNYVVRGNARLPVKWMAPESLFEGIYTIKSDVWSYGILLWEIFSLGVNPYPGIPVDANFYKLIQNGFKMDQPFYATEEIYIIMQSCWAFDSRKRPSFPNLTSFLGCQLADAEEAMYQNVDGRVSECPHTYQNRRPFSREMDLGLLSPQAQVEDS

| Compound | inhibition [1] | inhibition [2] | inhibition (Homo sapiens [3]) | inhibition [4] | inhibition [5] | inhibition (Homo sapiens [6]) | inhibition [7] |
| --- | --- | --- | --- | --- | --- | --- | --- |
| c1ccc(C2CCNC3(CCN(c4ncnc5[nH]cnc45)CC3)C2)cc1 (racemic) | 25% | 5% | 99% | 13% | 95% | 99% | 66% |
| c1ccc(CC2CCNC3(CCN(c4ncnc5[nH]cnc45)CC3)C2)cc1 (racemic) | 10% | 5% | 99% | 16% | 94% | 98% | 64% |
| c1ccc(CC2CCC3(CCN(c4ncnc5[nH]cnc45)CC3)NC2)cc1 (racemic) | 28% | 5% | 86% | 10% | 27% | 86% | 24% |
